Experimental data published in PMC3076219 (European journal of immunology, 2009).
Several values for one entry are separate records, joined by “and”; a condition that tells them apart may be missing. Identical values can stand only once.

Key:
[1] = tested on: CD4+ T cells; settings: ref [3], [9], [10]; cited from earlier work
[2] = tested on: monocytes; settings: cited from earlier work
[3] = tested on: neutrophils; experiment: Calcium mobilization of neutrophils; type: cell-based, human
[4] = cited from earlier work
[5] = tested on: neutrophils; experiment: Cross-desensitization of calcium mobilization of neutrophils; type: cell-based, human
[6] = tested on: neutrophils; experiment: Toxicity to neutrophils; type: cell-based, human
[7] = tested on: P2X7; experiment: P2X7 surface expression on neutrophils, flow cytometry; type: cell-based, human; settings: LL-37 treated neutrophils, 3h; Fig. 2D
Summary of the method: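 Human blood neutrophils were isolated by dextran sedimentation and Ficoll (>95% CD16+) and held at 5×10^6/mL in RPMI 1640 with 1% FBS. They were treated 3h with a dose series (test peptide 1–10 µM; chemokines 1, 5, 10, 50 nM) or with 5 µM for 0.5–3h. Cells were blocked in 10% human serum and stained with anti-CXCR1-APC/anti-CXCR2-FITC or anti-P2X7-FITC, plus anti-CD16. Read-out was flow cytometry GMFI.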

[8] = tested on: CXCR2; experiment: Block of anti-CXCR2 antibody binding to neutrophils; type: cell-based, human; settings: LL-37 treated neutrophils; Supporting Information Fig. 6A
[9] = tested on: CXCR2; experiment: CXCR2 surface expression on neutrophils, flow cytometry; type: cell-based, human
[10] = tested on: 125I-CXCL8 specific binding sites on neutrophils (CXCR1/2); experiment: Competition with 125I-CXCL8 for binding to neutrophils; parameters: species or system human; settings: 1.25 nM 125I-CXCL8, 2h on ice, triplicate, dose-dependent, Fig. 5B
[11] = tested on: P2X7; settings: LL-37; ref [14]; cited from earlier work

Q: What does the source list for “LL-37: ~4.5 kD active α-helical peptide, C-terminal domain of human cathelicidin hCAP18”?
A: migration of CD4+ T cells [1]: migration of human peripheral monocytes, neutrophils, CD4+ T cells; migration of human peripheral monocytes ([2]; ref [3], [9], [10]): migration of human peripheral monocytes; in vitro migration of human peripheral blood monocytes ([2]; ref [9]): induces in vitro migration of human peripheral blood monocytes; [Ca2+]i pattern, dose response ([3]; LL-37 1 µM, 2.5 µM, 5 µM, 10 µM, Indo-1, Fig. 3A): a rapid rise followed by a slightly declining plateau region; [Ca2+]i duration ([3]; LL-37, 600s recording time, Fig. 3A): sustained calcium mobilization over the 600s recording time; return of Ca2+ response to baseline, neutrophils ([3]; LL-37, Fig 3A): returns to baseline for THP-1 cells, but not for neutrophils and monocytes; calcium flux response in the absence of extracellular Ca2+ ([3]; PBS without calcium and magnesium, LL-37 5 µM, WKYMVm 5 µM, ATP 5 µM, Fig. 3C): only the WKYMVm peptide is capable of generating a calcium flux response; wound neovascularization ([4]; ref [7]): promotes wound neovascularization; re-epithelialization of healing skin ([4]; ref [8]): re-epithelialization of healing skin; cross-desensitization of ATP response by LL-37 ([5]; LL-37 first, then ATP, Supporting information Fig. 3A-B): unable to block calcium mobilization stimulated by LL-37 in neutrophils, and vice versa; cross-desensitization of response to fMLF by LL-37, CXCL7, CXCL1 ([5]; data not shown): do not cross-sensitize fMLF stimulation; cell membrane permeability ([6]; > 10 µM LL-37, 125I-CXCL8 enters cells non-specifically): can cause cell membrane permeability; concentration with toxic activity on neutrophils ([6]; in 125I-CXCL8 binding study): > 10 µM and 10 µM; P2X7 surface expression [7]: up-regulate the expression of P2X7; block of anti-CXCR2 antibody binding [8]: did not block anti-CXCR2 antibodiy binding; down-regulation of CXCR2 in time course compared to untreated controls ([9]; LL-37 5 µM, at 3h, p<0.001, Fig. 1B, four independent experiments): 50%; CXCR2 surface expression at 10 µM ([9]; LL-37 10 µM, 3h): a further reduction was observed at 10 µM; maximum competition of 125I-CXCL8 binding ([10]; 2×10^6 cells): around 50%; displacement of 125I-CXCL8 [10]: partly displace; IL-1β processing and release from monocytes [11]: induce IL-1β processing and release from monocytes
